# Only a selection was taken, and hits are over-represented in it overall.
# IDH1 mut inh: inhibitors of human IDH1 R132H; 70,000 tested, 0.18% active; IDH1 R132H reductase, diaphorase/resazurin fluorescence, 60 min; O75874; inhibition, % at 10 µM; in the data active = inhibition above about 34%; inconclusive = no clear call, values can overlap the other calls; inactive = below about 11%;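 note: 0% = DMSO and 100% = no enzyme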
# T cruzi growth-1: inhibitors of T. cruzi proliferation. inhibition, % at 8.34 µM. T. cruzi beta-gal in NIH3T3, GalScreen luminescence, 90 h. 77,000 tested, 5.9% active;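 active = mean inhibition above about 93%, with at least 55% of replicates each passing it, limit read from the data, passing the limit was not always enough; inconclusive = only one of those two conditions holds; inactive = neither condition holds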
# GASC1 inh: KDM4C (human) demethylase inhibition; inhibition, % at 12.5 µM; GST-KDM4C 2-372, H3K9me3 peptide, LANCE TR-FRET; 96,000 tested, 0.15% active; AID 720574;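 active = mean replicate inhibition above about 25%, with at least 55% of replicates also reaching it, limit read from the data, passing the limit was not always enough; inconclusive = only one of those two conditions met; inactive = neither condition met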
# Target sequence (Q9H3R0 2-372 limits assumed): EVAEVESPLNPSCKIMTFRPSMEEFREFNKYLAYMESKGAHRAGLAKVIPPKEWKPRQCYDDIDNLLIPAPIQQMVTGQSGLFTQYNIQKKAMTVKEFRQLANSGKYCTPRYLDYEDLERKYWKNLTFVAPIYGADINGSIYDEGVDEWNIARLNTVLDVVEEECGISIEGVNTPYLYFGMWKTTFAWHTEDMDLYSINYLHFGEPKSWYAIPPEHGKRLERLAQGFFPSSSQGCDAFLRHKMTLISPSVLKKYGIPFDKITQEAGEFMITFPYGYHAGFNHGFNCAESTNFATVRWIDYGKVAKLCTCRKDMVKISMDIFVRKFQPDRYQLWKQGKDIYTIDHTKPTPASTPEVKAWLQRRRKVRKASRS
#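 Test system – GST-tagged GASC-1 (JMJD2C) catalytic fragment, aa 2-372 · Medium – HEPES buffer, pH 7.5, plus ascorbate · Reagent – H3K9me3 peptide with Fe(II)/2OG · Compound – one test concentration per compound · Timing – 30 min reaction, 60 min detection, RT · Technique – TR-FRET with Eu antibody and ULight streptavidin, EDTA stop · Read-out basis – inhibition from TR-FRET ratio decrease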
# T cruzi growth-2: inhibitors of T. cruzi proliferation; inhibition, % at 8.35 µM; T. cruzi beta-gal in NIH3T3, GalScreen luminescence, 90 h; 5,600 tested, 72% active; shares compounds with T cruzi growth-1; AID 651739;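 active = mean replicate inhibition above about 95% and at least 55% of replicates individually reaching it, limit read from the data; inconclusive = only one of the two criteria is met; inactive = neither criterion is met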
# T cruzi growth-3: inhibitors of T. cruzi proliferation; T. cruzi beta-gal in NIH3T3, GalScreen luminescence, 90 h; 5,600 tested, 21% active; inhibition, % at 2.09 µM; shares compounds with T cruzi growth-1;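 active = mean inhibition above about 95%, with at least 55% of replicates also reaching it, limit read from the data; inconclusive = meets just one of the two conditions; inactive = meets neither condition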;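 note: plate controls were neutral control median for no effect and positive control median for full effect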
# 3T3 cytotox: cytotoxicity in mouse NIH/3T3 fibroblasts; shares compounds with T cruzi growth-1; NIH/3T3 viability, CellTiter-Glo ATP luminescence, 90 h; cytotoxicity (signal decrease), % at 8.35 µM; 5,600 tested, 14% active;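 active = mean signal decrease across replicates above about 35% based on untreated-well scatter, with enough replicates individually passing, limit read from the data; inconclusive = no rule stated though some were filed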;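 note: 0% = median of neutral control wells and 100% = median of positive control wells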
# NIH3T3 tox 2: NIH/3T3 (mouse) viability loss | shares compounds with T cruzi growth-1 | inhibition, % at 24.9 µM | 5,600 tested, 56% active | NIH/3T3 viability, CellTiter-Glo ATP luminescence, 90 h;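 active = mean loss of cell viability signal at or above a set limit, and enough replicates individually reaching it; inconclusive = meets only the mean limit or only the replicate share; inactive = meets neither condition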;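 note: 0% = median of neutral control wells and 100% = median of positive control wells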
# * marks the source's active call; other numbers are inactive results; ? = inconclusive; / = no result given.
SMILES,IDH1 mut inh,T cruzi growth-1,GASC1 inh,T cruzi growth-2,T cruzi growth-3,3T3 cytotox,NIH3T3 tox 2
C[C@H]1CN([C@@H](C)CO)C(=O)Cc2cc(NC(=O)Nc3cccc4ccccc34)ccc2O[C@H]1CN(C)Cc1ccc2c(c1)OCO2,0,16,-1,/,/,/,/
Cc1ccccc1S(=O)(=O)N1CC[C@@H]2[C@@H](CO)Nc3ccc(-c4ccccc4F)cc3[C@@H]21,/,119*,-3,102*,85,39*,104*
CN(C)CC(=O)N[C@@H]1CC[C@@H](CCNC(=O)C2CCCC2)O[C@@H]1CO,0,/,0,/,/,/,/
Cc1ccc(-c2ccc3c(c2)O[C@@H](CN(C)C(=O)Nc2ccc(F)cc2)[C@@H](C)CN([C@H](C)CO)S3(=O)=O)cc1,/,122*,-2,108*,89,55*,45*
CC(C)NC(=O)N(C)C[C@@H]1Oc2ncc(C#Cc3ccc(C(F)(F)F)cc3)cc2C(=O)N([C@H](C)CO)C[C@@H]1C,-3,/,6,/,/,/,/
O=S(=O)(c1ccccc1)N1CC[C@@H]2[C@H](CO)Nc3ccc(C#Cc4cccc(F)c4)cc3[C@@H]21,/,?,-3,101*,111*,46*,59*
N#C[C@H]1[C@H](c2ccc(C#Cc3ccccc3F)cc2)[C@@H](CO)N1C(=O)C1CC1,/,102*,-2,100*,100*,12,3
CN(C)C(=O)[C@@H]1[C@@H](CO)[C@@H]2Cn3c(ccc(C4=CCCC4)c3=O)[C@@H]2N1C(=O)c1ccccc1F,/,33,0,/,/,/,/
C[C@H]1CCCCO[C@H](CN(C)Cc2ccc(Cl)c(Cl)c2)[C@@H](C)CN([C@@H](C)CO)C(=O)c2cc(NC(=O)Nc3cccc4ccccc34)ccc2O1,1,?,-1,112*,111*,2,6
Cc1ccc(-c2ccc3c(c2)O[C@H](CN(C)Cc2ccc(C(=O)O)cc2)[C@@H](C)CN([C@H](C)CO)S3(=O)=O)cc1,1,61,-1,/,/,/,/
CCC(=O)N(C)C[C@H]1[C@@H](c2ccc(-c3cccc(F)c3)cc2)[C@@H](CO)N1C(C)=O,/,/,1,/,/,/,/
O=C(C[C@@H]1C=C[C@H](NC(=O)CCN2CCCCC2)[C@@H](CO)O1)Nc1nccs1,0,34,0,/,/,/,/
Cc1ccc(S(=O)(=O)Nc2ccc3c(c2)C(=O)N([C@H](C)CO)C[C@H](C)[C@H](CN(C)C(=O)c2ccncc2)OCCCC[C@@H](C)O3)cc1,/,-2,2,/,/,/,/
C[C@@H]1CCCCO[C@H](CN(C)S(=O)(=O)c2ccccc2)[C@@H](C)CN([C@H](C)CO)C(=O)c2cc(NS(=O)(=O)c3ccc(F)cc3)ccc2O1,0,14,-1,/,/,/,/
OC[C@H]1[C@H](c2ccc(-c3ccccc3)cc2)[C@H]2CN(CCC(F)(F)F)CCCCN21,/,84,1,/,/,/,/
O=C(C[C@H]1C[C@H]2c3cc(NC(=O)C4CCC4)ccc3O[C@H]2[C@H](CO)O1)NCc1ccncc1,-1,31,-2,/,/,/,/
CN1C(=O)c2cc(NC(=O)c3ccc(F)c(F)c3)ccc2OC[C@H]2O[C@H](CC(=O)N[C@@H]3CCN(Cc4ccccc4)C3)CC[C@H]21,/,91,1,/,/,/,/
COCC(=O)N1[C@H](CO)[C@H](c2ccccc2)[C@@H]1CNC(=O)c1ccccn1,/,22,2,/,/,/,/
O=C(C[C@@H]1CC[C@H](NC(=O)C2CCC2)[C@@H](CO)O1)Nc1nccs1,0,1,2,/,/,/,/
Cc1cc(C(=O)Nc2cccc3c2O[C@H](CN(C)Cc2ccc(Oc4ccccc4)cc2)[C@H](C)CN([C@@H](C)CO)C3=O)n(C)n1,/,-30,0,/,/,/,/
CN(C)C(=O)c1cccc(-c2ccc3c(c2)[C@@H]2[C@@H](CCN2C(=O)c2ccccc2F)[C@@H](CO)N3)c1,/,106*,1,100*,68,12,16
